Measured values published in ChEMBL document CHEMBL4364345, “Synthesis and evaluation of 1,3,4-oxadiazole derivatives for development as broad-spectrum antibiotics” (Bioorg Med Chem, 2019).
Values after ≈ are worked out from the molar mass of the structure shown. Active and inactive are the calls of the source.

Assays:
Huh-7 = assay: Cytotoxicity against human HuH7 cells assessed as decrease in cell viability in MTT assay; format: cell-based
How it was run: (§1)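 Cell viability was measured by MTT on a robotic screening platform. Residual viability was expressed as a percentage of the mean viable cells in DMSO-treated controls. Under 25-30% viability was considered cytotoxic, and IC50 values were derived.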

[1] = test system: Staphylococcus epidermidis; assay: Antimicrobial activity against Staphylococcus epidermidis clinical isolate at 50 ug/disk incubated for 20 +/- 4 hrs by agar disk diffusion method; format: functional; settings: read-out: DIZ
How it was run: (§2)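 Agar disk diffusion on Mueller-Hinton agar swab-seeded from a 0.5 McFarland inoculum (about 10^8 CFU/ml). Cellulose discs got 50 μg compound (10 μl of 5 g/L in DMSO); a 10 μL DMSO disc was the control. Incubated aerobically at 35 ± 2 °C for 20 ± 4 h, then growth-inhibition diameters measured.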

Clostridium perfringens [2] = assay: Antimicrobial activity against Clostridium perfringens clinical isolate at 50 ug/disk incubated for 20 +/- 4 hrs by agar disk diffusion method; format: functional; settings: read-out: DIZ
How it was run: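 Agar disk diffusion on MH agar with 5% horse blood (MHF), surface-seeded by swab from a 0.5 McFarland inoculum (about 10^8 CFU/ml). Cellulose discs received 10 μl of a 5 g/L DMSO solution (50 μg). A DMSO-only disc served as control. Anaerobic incubation at 35 ± 2 °C for 20 ± 4 h; growth-inhibition diameter measured in mm.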

Enterococcus faecalis [3] = assay: Antimicrobial activity against Enterococcus faecalis ATCC 29212 at 50 ug/disk incubated for 20 +/- 4 hrs by agar disk diffusion method; format: functional; settings: read-out: DIZ; how it was run: as §2
Acinetobacter baumannii = assay: Antimicrobial activity against Acinetobacter baumannii clinical isolate at 50 ug/disk incubated for 20 +/- 4 hrs by agar disk diffusion method; format: functional; settings: read-out: DIZ; how it was run: as §2
Bacteroides fragilis = assay: Antimicrobial activity against Bacteroides fragilis ATCC 25285 at 50 ug/disk incubated for 20 +/- 4 hrs by agar disk diffusion method; format: functional; settings: read-out: DIZ
How it was run: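 Anaerobic disk diffusion: MH agar + 5% horse blood seeded from a 0.5 McFarland swab, with discs of 50 μg compound (10 μl of 5 g/L DMSO solution) and a DMSO control disc. Kept at 35 ± 2 °C under anaerobic conditions for 20 ± 4 h; inhibition diameters recorded.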

Enterobacter cloacae = assay: Antimicrobial activity against Enterobacter cloacae clinical isolate at 50 ug/disk incubated for 20 +/- 4 hrs by agar disk diffusion method; format: functional; settings: read-out: DIZ; how it was run: as §2
Escherichia coli [4] = assay: Antimicrobial activity against Escherichia coli ATCC 25922 at 50 ug/disk incubated for 20 +/- 4 hrs by agar disk diffusion method; format: functional; settings: read-out: DIZ; how it was run: as §2
Klebsiella pneumoniae = assay: Antimicrobial activity against Klebsiella pneumoniae clinical isolate at 50 ug/disk incubated for 20 +/- 4 hrs by agar disk diffusion method; format: functional; settings: read-out: DIZ; how it was run: as §2
Morganella morganii [5] = assay: Antimicrobial activity against Morganella morganii EB6 clinical isolate at 50 ug/disk incubated for 20 +/- 4 hrs by agar disk diffusion method; format: functional; settings: read-out: DIZ; how it was run: as §2
Morganella morganii [6] = assay: Antimicrobial activity against Morganella morganii EB8clinical isolate at 50 ug/disk incubated for 20 +/- 4 hrs by agar disk diffusion method; format: functional; settings: EB8, read-out: DIZ; how it was run: as §2
Proteus vulgaris = assay: Antimicrobial activity against Proteus vulgaris clinical isolate at 50 ug/disk incubated for 20 +/- 4 hrs by agar disk diffusion method; format: functional; settings: read-out: DIZ; how it was run: as §2
[7] = test system: Mycolicibacterium fortuitum; assay: Antimicrobial activity against Mycobacterium fortuitum clinical isolate at 50 ug/disk incubated for 4 days by agar disk diffusion method; format: functional; settings: 96 h, read-out: DIZ
How it was run: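 On MH agar with 5% horse blood, a 0.5 McFarland inoculum was swabbed and discs with 50 μg compound (from 5 g/L in DMSO) were laid down, alongside a DMSO control disc. Incubation was humid and aerobic at 35 ± 2 °C for 4 days, then growth-inhibition diameters were measured.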

Staphylococcus aureus = assay: Antimicrobial activity against Staphylococcus aureus ATCC 29213 by broth microdilution method; format: functional
How it was run: (§3)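 MICs were set by broth microdilution following EUCAST guidelines, from three independent experiments reported as values or ranges. MICs were measured only where disk-diffusion inhibition diameters were 9 mm or more.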

[8] = test system: Staphylococcus epidermidis; assay: Antimicrobial activity against Staphylococcus epidermidis clinical isolate by broth microdilution method; format: functional; how it was run: as §3
Clostridium perfringens [9] = assay: Antimicrobial activity against Clostridium perfringens clinical isolate by broth microdilution method; format: functional
How it was run: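 MIC by broth microdilution following EUCAST guidelines; values or ranges from three independent experiments. MICs were determined only where the disk diffusion inhibition diameter was at least 9 mm.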

Enterococcus faecalis [10] = assay: Synergistic antimicrobial activity against Enterococcus faecalis ATCC 29212 assessed as DIZ at 50 ug/disk incubated for 20 +/- 4 hrs in presence of rifampicin by agar disk diffusion method (reference value: 20 millimeter); format: functional; settings: read-out: DIZ
Enterococcus faecalis [11] = assay: Synergistic antimicrobial activity against Enterococcus faecalis ATCC 29212 assessed as DIZ at 50 ug/disk incubated for 20 +/- 4 hrs in presence of erythromycin by agar disk diffusion method (reference value: 20 millimeter); format: functional; settings: read-out: DIZ
Enterococcus faecium [12] = assay: Synergistic antimicrobial activity against Enterococcus faecium AUS0004 assessed as DIZ at 50 ug/disk incubated for 20 +/- 4 hrs in presence of rifampicin by agar disk diffusion method (reference value: 10 millimeter); format: functional; settings: read-out: DIZ
Enterococcus faecium [13] = assay: Synergistic antimicrobial activity against Enterococcus faecium AUS0004 assessed as DIZ at 50 ug/disk incubated for 20 +/- 4 hrs in presence of ampicillin by agar disk diffusion method (reference value: 6 millimeter); format: functional; settings: read-out: DIZ
Enterococcus faecium [14] = assay: Synergistic antimicrobial activity against Enterococcus faecium AUS0004 assessed as DIZ at 50 ug/disk incubated for 20 +/- 4 hrs in presence of streptomycin by agar disk diffusion method (reference value: 22 millimeter); format: functional; settings: read-out: DIZ
Enterococcus faecium [15] = assay: Synergistic antimicrobial activity against Enterococcus faecium AUS0004 assessed as DIZ at 50 ug/disk incubated for 20 +/- 4 hrs in presence of gentamicin by agar disk diffusion method (reference value: 17 millimeter); format: functional; settings: read-out: DIZ
HCT-116 = assay: Cytotoxicity against human HCT116 cells assessed as decrease in cell viability in MTT assay; format: cell-based; how it was run: as §1
PC-3 = assay: Cytotoxicity against human PC3 cells assessed as decrease in cell viability in MTT assay; format: cell-based; how it was run: as §1
MCF7 = assay: Cytotoxicity against human MCF7 cells assessed as decrease in cell viability in MTT assay; format: cell-based; how it was run: as §1
NCI-H727 = assay: Cytotoxicity against human NCI-H727 cells assessed as decrease in cell viability in MTT assay; format: cell-based; how it was run: as §1
[16] = Cytotoxicity against human NHFB cells assessed as decrease in cell viability in MTT assay; format: cell-based; how it was run: as §1
Escherichia coli [17] = assay: Antimicrobial activity against TolC deficient Escherichia coli BW25113 by broth microdilution method; format: functional
How it was run: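 MIC by broth microdilution per EUCAST guidelines, in E. coli BW25113 and its previously described deletion derivative.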

SMILES | IC50 (Huh-7) | zone of inhibition at 50 µg/disc [1] | zone of inhibition at 50 µg/disc (Clostridium perfringens [2]) | zone of inhibition at 50 µg/disc (Enterococcus faecalis [3]) | zone of inhibition at 50 µg/disc (Acinetobacter baumannii) | zone of inhibition at 50 µg/disc (Bacteroides fragilis) | zone of inhibition at 50 µg/disc (Enterobacter cloacae) | zone of inhibition at 50 µg/disc (Escherichia coli [4]) | zone of inhibition at 50 µg/disc (Klebsiella pneumoniae) | zone of inhibition at 50 µg/disc (Morganella morganii [5]) | zone of inhibition at 50 µg/disc (Morganella morganii [6]) | zone of inhibition at 50 µg/disc (Proteus vulgaris) | zone of inhibition at 50 µg/disc [7] | MIC (Staphylococcus aureus) | MIC [8] | MIC (Clostridium perfringens [9]) | IC50 (HCT-116) | IC50 (PC-3) | IC50 (MCF7) | IC50 [16] | also measured
O=C(Nc1nnc(-c2ccc(C(F)(F)F)cc2)o1)c1cccc(Cl)c1 | 20 µM | 27 mm | 11 mm | 20 mm | 6 mm | 11 mm | 6 mm | 6 mm | 6 mm | 6 mm | 6 mm | 6 mm | 23 mm | 2 µg/mL (≈ 5.44 µM) | 0.0625 to 0.25 µg/mL (≈ 0.17 to 0.68 µM) | 2 to 4 µg/mL (≈ 5.44 to 10.9 µM) | 10 µM | 17 µM | 15 µM | > 25 µM | zone of inhibition at 50 µg/disc (Enterococcus faecalis [10]): 23 mm; zone of inhibition at 50 µg/disc (Enterococcus faecalis [11]): 24 mm; zone of inhibition at 50 µg/disc (Enterococcus faecium [12]): 26 mm; zone of inhibition at 50 µg/disc (Enterococcus faecium [13]): 24 mm; zone of inhibition at 50 µg/disc (Enterococcus faecium [14]): 26 mm; zone of inhibition at 50 µg/disc (Enterococcus faecium [15]): 25 mm; IC50 (NCI-H727): 10 µM; MBC (Escherichia coli [17]): 16 µM (≈ 5.88 µg/mL); MIC (Escherichia coli [17]): 0.25 µM (≈ 0.0919 µg/mL)
O=C(Nc1nnc(-c2ccc(C(F)(F)F)cc2)o1)c1ccc(Cl)nc1 | > 25 µM | 28 mm | 13 mm | 23 mm | 6 mm | 16 mm | 6 mm | 6 mm | 6 mm | 6 mm | 6 mm | 8 mm | 19 mm | 2 to 4 µg/mL (≈ 5.42 to 10.8 µM) | 1 to 2 µg/mL (≈ 2.71 to 5.42 µM) | 4 µg/mL (≈ 10.8 µM) | > 25 µM | > 25 µM | > 25 µM | > 25 µM | zone of inhibition at 50 µg/disc (Enterococcus faecalis [10]): 23 mm; zone of inhibition at 50 µg/disc (Enterococcus faecalis [11]): 23 mm; zone of inhibition at 50 µg/disc (Enterococcus faecium [12]): 22 mm; zone of inhibition at 50 µg/disc (Enterococcus faecium [13]): 24 mm; zone of inhibition at 50 µg/disc (Enterococcus faecium [14]): 26 mm; zone of inhibition at 50 µg/disc (Enterococcus faecium [15]): 25 mm; IC50 (NCI-H727): > 25 µM; MIC (Escherichia coli [17]): 1 µM (≈ 0.369 µg/mL)
O=C(Nc1nnc(-c2ccc(F)cc2)o1)c1ccc(Cl)cc1 | 20 µM | 15 mm | 6 mm | 6 mm | 6 mm | 6 mm | 6 mm | 6 mm | 6 mm | 6 mm | 6 mm | 6 mm | 9 mm | 0.5 to 4 µg/mL (≈ 1.57 to 12.6 µM) | 0.5 to 4 µg/mL (≈ 1.57 to 12.6 µM) | 4 µg/mL (≈ 12.6 µM) | 17 µM | 21 µM | 22 µM | > 25 µM | IC50 (NCI-H727): 18 µM; MIC (Escherichia coli [17]): 2 µM (≈ 0.635 µg/mL)
O=C(Nc1ncc(-c2ccc(F)cc2)o1)c1ccc(Cl)cc1 | 3 µM | 18 mm | 6 mm | 11 mm | 6 mm | 8 mm | 6 mm | 8 mm | 6 mm | 6 mm | 6 mm | 10 mm | 12 mm | 0.5 to 4 µg/mL (≈ 1.58 to 12.6 µM) | 0.25 µg/mL (≈ 0.789 µM) | inactive | 2 µM | 2 µM | 4 µM | > 25 µM | zone of inhibition at 50 µg/disc (Enterococcus faecalis [10]): 20 mm; zone of inhibition at 50 µg/disc (Enterococcus faecalis [11]): 20 mm; zone of inhibition at 50 µg/disc (Enterococcus faecium [12]): 15 mm; zone of inhibition at 50 µg/disc (Enterococcus faecium [13]): 13 mm; zone of inhibition at 50 µg/disc (Enterococcus faecium [14]): 21 mm; zone of inhibition at 50 µg/disc (Enterococcus faecium [15]): 18 mm
